# Source: PubChem BioAssay
# Compounds with a hit are over-represented: about 1.8% of the library has one in this group of screens.
# Runt-CBFb FRET: Runt domain-CBFb interaction inhibition. Q01196+Q13951. hit rate 0.46% among 220,000. Cerulean-Runt/Venus-CBFb FRET ratio 530/480, 1 h. AID 1496. inhibition, % at 20 µM;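 active = inhibition over about 50% at 20 µM in the single-dose screen, limit read from the data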;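 also: 0% = DMSO wells and 100% = excess unlabeled CBFb competitor control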
#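 Measured by: fluorescence energy transfer, 422 nm excitation, 530/480 nm emission; Assay system: Cerulean-Runt domain; Medium: Tris pH 7.5 buffer with BSA; Measure: loss of energy transfer signal; Controls: 5 µM unlabeled CBFb as full-inhibition high control; Incubation: protein complex preformed 1 h, compound exposure 1 h, room temperature, dark.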
# Runt-SMMHC FRET: Runt domain-CBFb-SMMHC interaction inhibition. Q01196+Q13951. Cerulean-Runt/Venus-CBFb-SMMHC FRET ratio 530/480, 1 h. inhibition, % at 20 µM. hit rate 0.74% among 220,000;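 active = mean inhibition across duplicate retests at 20 µM reaching about 50%, limit read from the data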;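 also: 0% = DMSO wells and 100% = wells with excess untagged CBFb-SMMHC; inhibitors lower the FRET ratio by blocking Runt binding to CBFb-SMMHC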
# RanGTP-Impb inh: inhibitors of RanGTP-importin-beta interaction, primary screen, biochemical, FRET, CFP-Ran, YFP-importin-beta, homogeneous. cell-free CFP-Ran/YFP-importin-beta FRET ratio. inhibition, % (concentration not given with the values). hit rate 1.1% among 300,000. AID 2216;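 active = more than half of the replicate wells show a fall in the fluorescence ratio signal beyond about 16%, limit read from the data, passing the limit was not always enough; inconclusive = exactly half of the replicate wells pass the set limit; inactive = fewer than half of replicates pass the limit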;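 also: 0% = DMSO wells and 100% = Ran loaded with GDP instead of GTP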
# Hck-Nef inh: blocks Nef-activated human Hck kinase. inhibition, % at 20 µM. P08631. Recombinant Hck-YEEI plus Nef, Z-Lyte FRET kinase assay. hit rate 0.68% among 220,000;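 active = Hck-Nef kinase inhibition above about 50%, limit read from the data; inactive = inhibition below that limit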;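 also: 0% = DMSO with Hck plus Nef and 100% = Hck alone without Nef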
# Target sequence (P08631 whole entry, looked up): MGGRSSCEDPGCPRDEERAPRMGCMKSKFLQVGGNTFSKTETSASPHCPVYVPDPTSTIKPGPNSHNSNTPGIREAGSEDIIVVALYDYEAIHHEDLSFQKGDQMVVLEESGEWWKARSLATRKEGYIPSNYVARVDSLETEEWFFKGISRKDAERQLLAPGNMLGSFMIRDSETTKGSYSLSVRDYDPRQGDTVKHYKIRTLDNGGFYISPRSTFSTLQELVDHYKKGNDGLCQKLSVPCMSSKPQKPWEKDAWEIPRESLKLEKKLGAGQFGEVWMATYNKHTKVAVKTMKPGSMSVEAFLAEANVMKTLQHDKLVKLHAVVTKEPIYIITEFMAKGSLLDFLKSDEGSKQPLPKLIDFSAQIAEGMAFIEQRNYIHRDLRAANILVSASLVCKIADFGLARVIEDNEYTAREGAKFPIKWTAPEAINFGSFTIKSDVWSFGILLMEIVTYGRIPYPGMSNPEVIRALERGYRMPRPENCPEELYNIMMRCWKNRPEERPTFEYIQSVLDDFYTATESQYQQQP
# An asterisk follows results filed as active; ? = inconclusive; / = no result given; + = active, no number.
SMILES,Runt-CBFb FRET,Runt-SMMHC FRET,RanGTP-Impb inh,Hck-Nef inh
COc1ccc(S(=O)(=O)N2CCC(C(=O)NCCC(=O)Nc3nccs3)CC2)cc1,/,/,1,/
COc1ccc(OC)c(C2C(C(=O)Nc3nc4ccccc4s3)=C(C)NC3=C2C(=O)CCC3)c1 (configuration not stated),22,142*,8,43
CC(=O)c1ccc(NC(=O)c2ccc3nc(-c4ccco4)c(-c4ccco4)nc3c2)cc1,-4,-69,35*,0
O=C(Nc1ccccc1C(=O)O)c1ccc2c(c1)C(=O)N(c1cccc([N+](=O)[O-])c1)C2=O,/,/,1,/
COc1ccc(C2N(c3ccccc3)CCN2c2ccccc2)cc1O,-1,-2,25*,13
CCOC(=O)c1cc2c(=O)n3cccc(C)c3nc2n(C)c1=N,12,38,/,148*
O=C(NCc1ccc(F)cc1)c1noc2c1CCCCC2,-1,-2,6,-12
O=C(NCCCO)c1ccc2[nH]c3c(c2c1)CCCC3,3,1,11,0
CC(C)(C)c1cc(=O)n2[nH]c(N)nc2n1,0,-2,-1,18
Cc1cccn2c(=O)c3cc(C(=O)NC(C)c4ccccc4)c(=N)n(CCCn4ccnc4)c3nc12 (configuration not stated),38,88*,+,+
O=C(O)CCc1ccc(-c2ccc(Cl)cc2)n1NC(=O)c1ccc(O)cc1,8,4,3,18
CC(=O)Nc1c(C)ccc(CNC(=O)COc2cc(C)ccc2C)c1C,1,3,6,-15
Cc1nc2nc(-c3cccs3)cn2nc1C,-4,-105,57*,-8
COc1ccccc1/C=C/c1nc2ccc(OC(C)=O)cc2c(=O)o1,/,/,1,/
CN1CCc2nc(NC(=O)COc3ccc(C#N)cc3)sc2C1,36,59*,23*,33
CN1C(=O)c2cccc3c(S(=O)(=O)N(C)C)ccc1c23,/,/,19*,/
C=CCN1C(=O)c2ccc(C(=O)N(CCOC)c3c(N)n(CCCC)c(=O)[nH]c3=O)cc2C1=O,/,/,4,/
CCN1CCc2c(sc(NC(=O)c3ccc(C(=O)c4ccccc4)cc3)c2C(N)=O)C1,/,/,9,/
COc1ccccc1Nc1nc(-c2ccccc2)nc2ccccc12,-2,3,-1,5
Nc1c(C(=O)NC2CCCC2)c2nc3ccccc3nc2n1N,14,46,39*,4
CCn1c(SCC(=O)NCc2ccco2)nnc1-c1ccncc1,-1,0,7,25
Cc1c(Cc2ccccc2)c(NCCCO)n2c(nc3ccccc32)c1C#N,57*,78*,?,-2
Cc1cccc2cc(C#N)c(NCc3ccccc3)nc12,21,47,?,38
CC(C)(C)C1=CC(=Nc2ccccc2N)C=C(C(C)(C)C)C1=O,-4,4,-2,2
N#C/C(=C/c1ccc(O)c(O)c1)C(=O)NCc1ccc(Cl)cc1,/,/,7,/
SMILES,Runt-CBFb FRET,Runt-SMMHC FRET,RanGTP-Impb inh,Hck-Nef inh
COc1ccc(CCn2c(N)c(C#N)c3nc4ccccc4nc32)cc1OC,18,31,7,18
O=C(CN1C(=O)S/C(=C\c2cc(Cl)c(O)c(Cl)c2)C1=O)Nc1ccccc1,/,/,51*,/
N#CC1=C(N)Oc2cc(O)c(Cl)cc2C1c1ccccc1F (configuration not stated),/,/,131*,/
COc1ccccc1-n1ccn(CC(=O)Nc2ccc(C)cc2Cl)c(=O)c1=O,/,/,7,/
O=C(NCc1ccccc1)c1ccc2nc(-c3ccco3)c(-c3ccco3)nc2c1,-1,-46,25*,2
CC1=[N+](CC(=O)c2ccccc2)CCn2cccc21,-16,-39,20*,19
CCOC(=O)c1sc(NC(=O)Cc2ccc(F)cc2)nc1C,-2,2,0,26
O=[N+]([O-])c1ccc2c(c1)N([O-])C1(CCCCC1)[N+]2=O,26,73*,/,-18
N#CC1=C(N)Oc2cc(O)ccc2C1c1cccnc1 (configuration not stated),-8,-18,38*,15
CCCCOc1cccc(C2/C(=C(/O)c3ccc4c(c3)CC(C)O4)C(=O)C(=O)N2CCN2CCOCC2)c1 (configuration not stated),/,/,4,/
CCc1cc2c(CN3CCN(CCO)CC3)cc(=O)oc2cc1O,70*,62*,113*,32
Cc1ccc2nc(CSc3nc(C)cc(C)c3C#N)[nH]c2c1,2,7,29*,0
CC(C)n1nc(C(=O)Nc2nc3ccccc3[nH]2)c2ccccc2c1=O,103*,2,-1,19
CCOC(=O)c1c(NC(=O)OC)sc2c1CCC2,-3,0,-1,0
Fc1ccccc1-c1ccc(/C=N/Nc2nc3ccccc3[nH]2)o1,20,77*,/,11
Cc1nc2ccn(Cc3ccccc3)c(=O)c2cc1C(=O)N1CCN(c2ccc(F)cc2)CC1,/,/,69*,/
COc1ccc(C2C(C#N)=C(N)Oc3cccc(O)c32)cc1 (configuration not stated),/,/,51*,/
COc1cc(C(=O)NCc2ncccc2C)ccc1OC1CCN(C(C)=O)CC1,/,/,4,/
CC(=O)N1N=C(c2cccs2)CC1c1cccs1 (configuration not stated),0,1,0,12
COC(=O)c1sccc1NC(=O)c1c(Cl)cnn1C,/,/,2,/
O=C(NCCCNC(=O)C(F)(F)C(F)F)C(F)(F)C(F)F,-1,3,29*,0
N#C/C(=C\c1ccccc1)C(=O)Nc1ccccn1,/,/,49*,/
CC1CCCC1/C(=N/O)c1ccccc1 (configuration not stated),/,/,4,/
O=C(Nc1c(C(=O)O)[nH]c2ccc(F)cc12)c1cccc(C(F)(F)F)c1,3,1,0,28
Cc1nc2c(sc3nc(N4CCOCC4)c4c(c32)CC(C)(C)OC4)c(-c2ccccc2)c1C(=O)O,14,82,23*,-72
SMILES,Runt-CBFb FRET,Runt-SMMHC FRET,RanGTP-Impb inh,Hck-Nef inh
COc1cc(/C=C(\C#N)C(=O)NC(C)C)ccc1OCc1ccc(C(=O)O)cc1,-2,3,-3,33
CN1/C(=C/C(=O)c2ccc(Cl)cc2)Sc2cc3c(cc21)OCO3,-56,-79,36*,9
CCc1ccc(-c2cnc3nc[nH]c(=O)c3n2)cc1,/,/,15*,/
COCCn1c(N)c(S(=O)(=O)c2cccs2)c2nc3ccccc3nc21,10,20,-15,30
O=C(NCc1ccccc1)/C(=C\c1ccc(O)cc1)NC(=O)c1ccco1,/,/,-3,/
CCCn1nc(NC(=O)c2ccccn2)c2cc3cc(C)ccc3nc21,48,94*,103*,12
CCC(=O)Nc1sc2c(c1C(N)=O)CCC2,-1,2,1,5
O=c1[nH]c(SCc2ccccc2)nc2c1cnn2-c1ccc(F)cc1,0,-6,28*,8
CCc1ccc(NC(=O)CCN2C(=O)c3cccnc3C2=O)cc1,0,4,-2,0
O=C(NN=C(Cc1ccccc1)Cc1ccccc1)C1CC1,2,-8,34*,22
NC(=NCCc1c[nH]c2ccccc12)NC(=O)c1ccc(F)cc1,3,2,-1,1
